Screening data as filed in PubChem BioAssay.
In the library only some 2.5% were active in any assay of this set; here they are far more common.
SENP1 FRET inh – human SENP1 catalytic domain inhibitors, primary screen, biochemical, FRET, uHTS. Sentrin-specific protease 1 (Homo sapiens), Q9P0U3. recombinant SENP1 catalytic domain, CyPet-SUMO1-YPet FRET cleavage. inhibition, % at 10 µM. 360,000 compounds, 0.21% hits;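 active = inhibition at least 30% at 10 µM, raw YFP signal under a set limit, fluorescence ratio 0.5 to 1.5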;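 note: 0% = enzyme with DMSO and 100% = no enzyme wells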
Target sequence (Q9P0U3 419-644 limits assumed): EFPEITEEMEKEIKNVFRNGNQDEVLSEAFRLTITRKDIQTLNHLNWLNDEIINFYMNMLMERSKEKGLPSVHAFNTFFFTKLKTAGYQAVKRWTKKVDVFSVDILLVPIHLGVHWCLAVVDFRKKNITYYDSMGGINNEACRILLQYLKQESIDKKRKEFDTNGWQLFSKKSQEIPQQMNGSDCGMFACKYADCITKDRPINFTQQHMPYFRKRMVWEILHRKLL
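Test system: hSENP1 catalytic domain, recombinant; Amount: 20 pM final SENP1 enzyme; Medium: Tris pH 8 buffer plus EDTA, NaCl, BME, BSA, NP40, catalase; Schedule: 50 min enzyme reaction, room temperature, light-protected; Technique: FRET fluorescence in CFP and YFP emission channels; Controls: no-enzyme wells low, DMSO-plus-enzyme wells high control.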
SENP7 inh – SENP7 protease inhibitors, primary screen, biochemical, luminescence, uHTS; AID 434973, 2010; recombinant SENP7, Z-RLRGG-aminoluciferin luminescence, 40 min; 330,000 compounds, 1.5% hits; Sentrin-specific protease 7 (Homo sapiens), Q9BQF6; inhibition, % at 5 µM;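 active = inhibition above about 50% at the single test dose, limit read from the data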;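 note: plate controls were DMSO with enzyme for no effect and no enzyme buffer wells for full effect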
SENP8 block-1 – SENP8 protease inhibitors, primary screen, biochemical, luminescence. purified SENP8, Z-RLRGG-aminoluciferin cleavage. inhibition, % at 10 µM. 330,000 compounds, 1.2% hits; in the data active = inhibition above about 50%
Target sequence (Q96LD8 whole entry, looked up): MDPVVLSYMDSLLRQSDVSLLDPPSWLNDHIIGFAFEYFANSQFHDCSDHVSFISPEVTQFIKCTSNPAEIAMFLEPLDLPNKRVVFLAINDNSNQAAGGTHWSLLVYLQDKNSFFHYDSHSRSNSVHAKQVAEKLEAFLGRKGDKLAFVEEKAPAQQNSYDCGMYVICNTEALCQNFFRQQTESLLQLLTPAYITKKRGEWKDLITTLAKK
SENP6 block – SENP6 protease inhibitors, primary screen, biochemical, luminescence, uHTS; 330,000 compounds, 1.8% hits; inhibition, % at 10 µM; Recombinant SENP6 catalytic domain, aminoluciferin luminescence; Sentrin-specific protease 6 (Homo sapiens), Q9GZR1;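 active = inhibition above about 50% at the single tested dose, limit read from the data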;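 note: plate controls were DMSO wells with enzyme for no effect and DMSO wells lacking enzyme for full effect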
SENP8 block-2 – human SENP8 protease inhibitors, primary screen, biochemical, fluorescence, Nedd8 protein substrate, uHTS. Sentrin-specific protease 8 (Homo sapiens), Q96LD8. recombinant SENP8. inhibition, % at 20 µM. 360,000 compounds, 0.64% hits. AID 602440, 2012; in the data active = inhibition mostly above about 40%, no sharp cut-off; inactive = mostly below about 27%
SENP8 confirm – SENP8 protease inhibitors, retest, confirmation, biochemical, luminescence, single concentration | AID 488912, 2010 | 6,200 compounds, 40% hits | Recombinant SENP8, Z-RLRGG-aminoluciferin luminescence, 60 min | shares compounds with SENP7 inh | inhibition, % at 12.5 µM;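 active = mean inhibition across replicates above about 50%, limit read from the data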
SENP6 confirm – SENP6 protease inhibitors, confirmation, biochemical, luminescence, single concentration; shares compounds with SENP7 inh; recombinant SENP6, Z-RLRGG-aminoluciferin luminescence; inhibition, % at 12.5 µM; 6,200 compounds, 58% hits
SENP7 conf – SENP7 protease inhibitors, retest, confirmation, biochemical, luminescence, single concentration; 6,200 compounds, 69% hits; shares compounds with SENP7 inh; recombinant SENP7, Z-RLRGG-aminoluciferin luminescence, 40 min; inhibition, % at 12.5 µM
Casp3 select – caspase-3 protease inhibitors, confirmation, selectivity assay for SENP inhibitor project, biochemical, single concentration | shares compounds with SENP7 inh | purified caspase-3, Z-DEVD-aminoluciferin luminescence, 60 min | inhibition, % at 12.5 µM | 6,200 compounds, 60% hits;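 active = mean inhibition above about 50%, limit read from the data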;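 note: plate controls were enzyme with DMSO for no effect and wells without caspase-3 for full effect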
Luc interf – interferes with luciferase luminescence in SENP counter-screen | AID 488919 | inhibition, % at 12.5 µM | shares compounds with SENP7 inh | 6,200 compounds, 39% hits | Pre-incubated SENP8/Z-RLRGG-aminoluciferin, luciferase luminescence interference;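 active = mean inhibition above about 50% when retested at one dose, limit read from the data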;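 note: plate controls were DMSO wells with completed reaction for no effect and substrate without enzyme for full effect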
Active calls of the source: *.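 Rule for the calls, unless noted: active = mean inhibition above about 50% in the one-dose retest (limit read from the data); inactive = the rest.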

Screening Cc1nn(CC(=O)N2CCCCCC2)c(=O)c2cc3occc3n12 returned SENP1 FRET inh 1.5, SENP7 inh 4.2, SENP8 block-1 1.9, SENP6 block 2.9 and SENP8 block-2 1.0.
Cc1ccc(C)c(NC(=O)CN2C(=O)C3CC=CCC3C2=O)c1 (stereo not given) was read as SENP1 FRET inh -0.4 and SENP8 block-2 9.2.
`O=C(CCNC(=O)C1CCN(S(=O)(=O)c2ccc(F)cc2)CC1)NCc1ccccc1` gave SENP1 FRET inh 0.9, SENP7 inh 0.7, SENP8 block-1 2.2, SENP6 block 2.6 and SENP8 block-2 8.2.
For COc1cccc(-c2cc(C(=O)N3CCCCCC3)no2)c1 the results were SENP1 FRET inh 1.2, SENP7 inh 44.6, SENP8 block-1 48.2, SENP6 block 66.7*, SENP8 block-2 12.7, SENP8 confirm 62.2*, SENP6 confirm 60.8*, SENP7 conf 85.3*, Casp3 select 62.4* and Luc interf 48.9.
Screening Cc1cccc(/C(N)=N/OC(=O)Cc2ccccc2)c1 returned SENP1 FRET inh 0.5, SENP7 inh -13.2, SENP8 block-1 -12.3, SENP6 block 7.9 and SENP8 block-2 2.2.
For CN1CCN(C(=O)C[C@@H]2CC[C@@H]3[C@H](COC[C@@H](O)CN3Cc3cccc(Cl)c3)O2)CC1 the results were SENP1 FRET inh 3.6 and SENP8 block-2 17.2.
Screening Cc1cccc2nc(-c3cccnc3)c(Nc3ccccc3)n12 returned SENP1 FRET inh -0.3, SENP7 inh -1.2, SENP8 block-1 1.6, SENP6 block -11.3 and SENP8 block-2 -256.4.
For COc1ccc2c(-c3cc4ccc(OCc5ccc(F)cc5)cc4oc3=O)cc(=O)oc2c1 the results were SENP1 FRET inh -5.3 and SENP8 block-2 -424.5.
`COc1cccc(-n2cc(-c3ccc(F)cc3)[nH]c2=S)c1` gave SENP1 FRET inh 0.4, SENP7 inh 77.1*, SENP8 block-1 10.5, SENP6 block 66.7*, SENP8 block-2 12.0, SENP8 confirm 22.5, SENP6 confirm 19.6, SENP7 conf 6.6, Casp3 select 3.3 and Luc interf 5.0.
`CCOc1ccccc1NC(=O)Nc1ccc(Cl)cc1` gave SENP1 FRET inh 0.8, SENP7 inh 71.6*, SENP8 block-1 52.2*, SENP6 block 82.6* and SENP8 block-2 13.6.
`O=C(O)COc1ccc(-c2nccc(-c3ccccn3)n2)cc1` gave SENP1 FRET inh 1.6, SENP7 inh -3.8, SENP8 block-1 -15.2, SENP6 block -35.9 and SENP8 block-2 2.7.
